Records with an inconclusive call do not appear.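 The calls were made as follows, unless noted: active = viability at or below 27.92% in each of two runs, the all-compound median minus 4 SD; inconclusive = no clear call, values can overlap the other calls; inactive = the rest.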
Columns and labels:
[1] = S. cerevisiae growth inhibition in permissive medium (OD615), pilot counter-assay for S. cerevisiae lifespan shortening project, permissive growth control (AID 705;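 active = growth inhibition above 25% in both replicates, a cutoff set 3 SD above the mean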); conditions: OD615, 24 h, at 10 µM, stronger effect = higher value
Outline: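 System – S. cerevisiae with engineered DeaD lifespan system · Buffer or medium – SC raffinose/galactose permissive medium · Schedule – cells pre-grown 4 h, then 24 h compound exposure, 30 °C humidified · Technique – culture turbidity as optical density at 615 nm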

[2] = S. cerevisiae growth inhibition in restrictive medium, OD615, pilot screen, restrictive growth control, yeast lifespan reduction project (AID 706;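 active = growth inhibition above a set limit, 3 SD over mean compound inhibition, in both replicates, cut at about 43% in these data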;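 also: modified DeaD lifespan yeast strain shifted to restrictive glucose medium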); conditions: OD615, 48 h, at 10 µM, stronger effect = higher value
Outline: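 Material: engineered S. cerevisiae DeaD strain / Medium: glucose-based CSMM-D restrictive medium / Compound: single dose of 10 µM compound final, 0.25% DMSO / Timing: 4 h pre-incubation, 48 h exposure at 30 °C / Technique: OD615 absorbance reading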

[3] = doxorubicin toxicity protection in MRP-1 cells – H69AR cells, CellTiter-Glo, duplicate, MRP-1 activator project, pilot screen (AID 807;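 active = viability increase at or above a cutoff of the median across tested compounds plus 3 SD, cut at about 8.5% in these data, passing the limit was not always enough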;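 also: compound pretreatment 18-22 h then 72 h combined with doxorubicin; 0% = doxorubicin alone and 100% = vehicle without doxorubicin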); conditions: H69AR viability with doxorubicin, CellTiter-Glo luminescence; at 10 µM; stronger effect = higher value
[4] = viability of HCT116 without oncogenic beta-catenin – human colon tumor cells, pilot screen (AID 823;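 active = cell viability at or below a set limit in both duplicate runs, the limit being the all-compound median minus 4 SD, cut at about 23% in these data, passing the limit was not always enough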;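 also: 0% = wells killed by 20 µM Hyamine and 100% = untreated DMSO cell wells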); conditions: HCT116 beta-catenin knockout viability, CellTiter-Glo, 60 h; at 10 µM; stronger effect = lower value
[5] = viability of PTEN-null HCT116 cells – cell-based, HCT116 clonal line, CellTiter-Glo, pilot screen (AID 824); conditions: HCT116 PTEN-deleted viability, 60 h, at 10 µM, stronger effect = lower value;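 also: 0% = 20 µM Hyamine control and 100% = vehicle cell control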
[6] = RAM pathway blockade in budding yeast – dse1pr::URA3 reporter, 5-FOA selection, pilot screen (AID 869;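 active = inhibition over a set limit, the all-compound mean plus 3 SD, in both replicate runs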;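 also: 0% = DMSO wells with no growth and 100% = 10 µM 1-NA-PP1 with full growth; RAM network block rescues cells from 5-FOA so hits raise OD615 growth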); conditions: S. cerevisiae dse1pr::URA3 5-FOA growth, OD615, 2 d; at 10 µM; stronger effect = higher value; strain carries analog-sensitive mutant Cbk1 kinase
[7] = RAM signaling pathway blockade in yeast – S. cerevisiae, Pdr1DBD-CYC8 efflux-inhibited sensitized strain, primary screen (AID 1298;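 active = RAM network inhibition above 8.4% in each of two replicates, 3 SD over the compound average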;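 also: 0% = DMSO untreated cells without growth and 100% = 10 µM 1-NA-PP1 full growth; higher means more yeast growth rescued from 5-FOA killing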); conditions: S. cerevisiae cbk1-as DSE1-URA3 strain, 5-FOA growth OD615, 2 d; at 50 µM; stronger effect = higher value

CC(=O)N1CCC(N(CCCOC(C)C)C(=O)Nc2ccc(Cl)cc2)CC1
inactive: growth inhibition [1] -2.75% | growth inhibition [2] 0.145% | viability increase [3] -0.86% | viability [4] 93% | viability [5] 95.9% | inhibition [6] 0.365% | RAM network inhibition [7] 3.16%

COc1ccccc1C1(CC(=O)O)CCOC(C)(C)C1 (stereo not drawn)
inactive: growth inhibition [1] -2.27% | growth inhibition [2] -9.79% | viability increase [3] -1.61% | viability [4] 90.9% | viability [5] 92.2% | inhibition [6] 0.095% | RAM network inhibition [7] -1.44%

O=C1CCc2cc(S(=O)(=O)N3CCCC3C(=O)N3CCN(c4ccccc4)CC3)ccc2N1 (stereo not drawn)
inactive: growth inhibition [1] -10.3% | growth inhibition [2] -12.1% | viability increase [3] -3.91% | viability [4] 105% | viability [5] 85% | inhibition [6] 3.67% | RAM network inhibition [7] 4.76%

Cc1cc(C(=O)N2CCN(c3ccccn3)CC2)no1
inactive: growth inhibition [1] -1.03% | growth inhibition [2] 0.795% | viability increase [3] 0.33% | viability [4] 109% | viability [5] 102% | inhibition [6] 1.05% | RAM network inhibition [7] 2.86%

Fc1ccc(CSc2nnc(-c3cccnc3)n2Cc2ccco2)cc1
inactive: growth inhibition [1] 1.42% | growth inhibition [2] 10.1% | viability increase [3] -2.14% | viability [4] 90.8% | viability [5] 99.8% | inhibition [6] 1.94% | RAM network inhibition [7] 2.25%

CCOC(=O)c1ccc(NC(=O)CSc2nnc(Cn3c(=O)sc4ccccc43)n2C)cc1
inactive: growth inhibition [1] -8.11% | growth inhibition [2] 12% | viability increase [3] -2.6% | viability [4] 94.1% | viability [5] 88.5% | inhibition [6] 0.665% | RAM network inhibition [7] 3.59%

N#Cc1cccc(NC(=O)NCCc2c[nH]c3ccccc23)c1
inactive: growth inhibition [1] -17.4% | growth inhibition [2] 1.5% | viability increase [3] -4.55% | viability [4] 93.1% | viability [5] 90.2% | inhibition [6] -0.125% | RAM network inhibition [7] 4.4%

CSc1nnc(NC(=O)C2CCCCC2)s1
inactive: growth inhibition [1] -7.81% | growth inhibition [2] -6.62% | viability increase [3] 0.06% | viability [4] 97% | viability [5] 99.3% | inhibition [6] -0.045% | RAM network inhibition [7] 0.63%

COc1ccc(-c2cn3c(C)c(C(=O)N4CCN(c5ccc(OC)cc5)CC4)sc3n2)cc1
inactive: growth inhibition [1] -5.73% | growth inhibition [2] -9.94% | viability increase [3] -1.79% | viability [4] 103% | viability [5] 104% | inhibition [6] 2.58% | RAM network inhibition [7] 3.17%

CCc1nc(SCC(=O)c2ccc(C)c(C)c2)n[nH]1
inactive: growth inhibition [1] -9.29% | growth inhibition [2] 4.11% | viability increase [3] 2.14% | viability [4] 102% | viability [5] 104% | inhibition [6] 0.56% | RAM network inhibition [7] 6.63%

Cc1cccc(-c2nnc(-c3ccccc3)o2)c1
inactive: growth inhibition [1] -8.19% | growth inhibition [2] -3.2% | viability increase [3] -5.21% | viability [4] 78% | viability [5] 81.7% | inhibition [6] 1.5% | RAM network inhibition [7] 1.78%

C=CCc1cc(/C=N/n2cnnc2)cc(OCC)c1O
inactive: growth inhibition [1] -10.7% | growth inhibition [2] -1.86% | viability increase [3] -2.46% | viability [4] 102% | viability [5] 94.7% | inhibition [6] 0.925% | RAM network inhibition [7] 0.6%

COc1ccc(OC)c2sc(NC(=O)C3=COCCO3)nc12
inactive: growth inhibition [1] -14.8% | growth inhibition [2] 0.525% | viability increase [3] -2.76% | viability [4] 93% | viability [5] 90.9% | inhibition [6] 0.98% | RAM network inhibition [7] 3.16%

O=C(Cc1ccc2c(c1)OCCO2)c1c(O)cc(O)cc1O
inactive: growth inhibition [1] -12.3% | growth inhibition [2] -4.45% | viability increase [3] -1.79% | viability [4] 96.1% | viability [5] 94% | inhibition [6] 3.34% | RAM network inhibition [7] 6.58%

CCn1c(CNC(=O)C23CC4CC(CC(C4)C2)C3)nnc1SCC(=O)Nc1nnc(C)s1
inactive: growth inhibition [1] 2.36% | growth inhibition [2] 24.3% | viability increase [3] 0.62% | viability [4] 96.7% | viability [5] 96.9% | inhibition [6] 2.5% | RAM network inhibition [7] 2.71%

CC(NC(=O)COc1ccccc1)C(c1ccccc1)N1CCN(C)CC1 (stereo not drawn)
inactive: growth inhibition [1] -4.2% | growth inhibition [2] -7.49% | viability increase [3] -3.94% | viability [4] 97% | viability [5] 96.8% | inhibition [6] 1.02% | RAM network inhibition [7] 4.65%

O=C1c2cccc3cccc(c23)C(=O)N1c1nccs1
inactive: growth inhibition [1] -1.67% | growth inhibition [2] 0% | viability increase [3] 0.23% | viability [4] 104% | viability [5] 106% | inhibition [6] 1.98% | RAM network inhibition [7] 6.64%

O=C(c1ccco1)N1CCN(c2nc3ccsc3c(=O)s2)CC1
inactive: growth inhibition [1] -0.135% | growth inhibition [2] 6.59% | viability increase [3] -3.19% | viability [4] 97.1% | viability [5] 94.3% | inhibition [6] 2.1% | RAM network inhibition [7] 5.38%

Cc1ccc(N(C(=O)c2cccs2)C2C=CS(=O)(=O)C2)cc1 (stereo not drawn)
inactive: growth inhibition [1] -11.1% | growth inhibition [2] -10.6% | viability increase [3] -2.23% | viability [4] 98.3% | viability [5] 94% | inhibition [6] 1.96% | RAM network inhibition [7] 1.19%

O=C(CSc1nnc(COc2ccccc2)o1)Nc1nccs1
inactive: growth inhibition [1] 6.56% | growth inhibition [2] 4.11% | viability increase [3] -2.31% | viability [4] 95.6% | viability [5] 96.4% | inhibition [6] 1.78% | RAM network inhibition [7] 3.24%

CCn1c(COc2cccc3cccnc23)nnc1SCC(=O)O
inactive: growth inhibition [1] -4.3% | growth inhibition [2] 8.66% | viability increase [3] -0.53% | viability [4] 95.5% | viability [5] 91.5% | inhibition [6] 2.12% | RAM network inhibition [7] 0.05%

Cc1ccc(Nc2nc(N3CCOCC3)nc(N3CCOCC3)n2)cc1
inactive: growth inhibition [1] -16.7% | growth inhibition [2] -7.55% | viability increase [3] -2.57% | viability [4] 64.2% | viability [5] 65.7% | inhibition [6] 1.06% | RAM network inhibition [7] 2.07%

Cc1ccn2c(-c3csc(NCc4ccco4)n3)c(C)nc2c1
inactive: growth inhibition [1] -1.21% | growth inhibition [2] 2.84% | viability increase [3] -4.37% | viability [4] 66.6% | viability [5] 71.8% | inhibition [6] 3.51% | RAM network inhibition [7] 3.65%

Cc1cc2ncn(CC(O)COC3CCCCC3)c2cc1C (stereo not drawn)
inactive: growth inhibition [1] -8.15% | growth inhibition [2] -2.2% | viability increase [3] -2.98% | viability [4] 89.9% | viability [5] 90.3% | inhibition [6] 1.75% | RAM network inhibition [7] 4.21%

Source: PubChem BioAssay
